# This is a sample that favours compounds with a hit; in the whole collection about 2.5% have one here.
# SR-BI uptake up – SR-BI HDL lipid transfer activation. CHO ldlA[mSR-BI] cells, DiI-HDL uptake fluorescence, 3 h; 100 = double the neutral-control signal. activation, % at 12.5 µM. 0.096% of 320,000 active. AID 504775;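 active means mean replicate activation of at least 60% and every replicate at or above 60%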;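 further: 0% = median plate neutral-control signal and 100% = twice that signal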
#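 Material – SR-BI-overexpressing, LDLR-lacking CHO cells · Medium – BSA-supplemented, HEPES-buffered Ham's F12, pH 7.4 · Doses – single concentration · Times – compound with DiI-HDL co-incubation, 3 h at 37 °C · Measured by – bottom-read fluorescence, 550/595 nm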
# SR-BI DiI inh – blocks mouse SR-BI lipid uptake from DiI-HDL; ldlA[mSR-BI] CHO cells, DiI-HDL uptake fluorescence, 3 h; inhibition, % at 12.5 µM; 0.96% of 320,000 active;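 active means mean replicate inhibition of at least 70% and a set share of replicates each scoring 70 or more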;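 further: 0% = median of neutral control wells and 100% = median of positive control wells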
# dFosB activator – enhances mouse delta FosB homodimer DNA binding; P13346; purified delta FosB, TAMRA-CDK5 oligo fluorescence polarization; percent of positive-control signal above neutral wells; activation, % at 25 µM; 0.99% of 340,000 active;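 active means mean activation above about 17%, with every replicate also reaching it, limit read from the data, passing the limit was not always enough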
# Target sequence (P13346 whole entry, looked up): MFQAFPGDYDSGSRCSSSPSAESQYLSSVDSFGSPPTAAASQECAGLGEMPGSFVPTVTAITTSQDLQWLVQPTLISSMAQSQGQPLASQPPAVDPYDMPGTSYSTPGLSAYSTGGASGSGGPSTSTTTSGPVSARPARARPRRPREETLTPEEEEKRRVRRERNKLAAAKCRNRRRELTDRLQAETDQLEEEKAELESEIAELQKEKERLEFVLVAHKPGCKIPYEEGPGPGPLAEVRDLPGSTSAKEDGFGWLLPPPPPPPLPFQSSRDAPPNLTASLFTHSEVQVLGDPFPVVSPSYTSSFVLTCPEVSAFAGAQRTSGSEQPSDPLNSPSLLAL
# CDK5 inh – inhibitors of human CDK5/p35 kinase; Q00535+Q15078; Recombinant CDK5/p35, ADP-Glo luminescence, 60 min; inhibition, % at 10 µM; 0.01% of 330,000 active;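 active means highest replicate inhibition of at least 50% and at least 75% of replicates reaching 50%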;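 further: plate controls were DMSO neutral control for no effect and GW8510 at 10 µM for full effect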
# Dyrk1A ADPGlo – blocks rat Dyrk1A kinase activity. inhibition, % at 12.5 µM. 0.43% of 310,000 active. ADP-Glo luminescence, NFATc1 peptide. AID 504441. Q63470;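 further: plate controls were vehicle with enzyme for no effect and no enzyme for full effect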
# NSD2 HMT inh – inhibitors of human histone methyltransferase NSD2 | O96028 | NSD2 peptide methylation, AlphaScreen, 120 min | inhibition, % at 12.5 µM | 0.54% of 310,000 active
# * hit, by the source's call; i = inactive; ? = inconclusive; · = not tested or not shown. Unless noted, no stated cut-off is given here; in the data, active means inhibition above about 50%; inactive means the rest.
SMILES,SR-BI uptake up,SR-BI DiI inh,dFosB activator,CDK5 inh,Dyrk1A ADPGlo,NSD2 HMT inh
N#CNC(=Nc1ccccc1)SCc1ccc(C(=O)O)cc1,16.3,-16.3,-0.9,-0.8,-3.3,-2.5
CC(C(=O)c1ccccc1)n1c(N2CCOCC2)nc2c1c(=O)n(C)c(=O)n2C (centres undefined),62.7*,-62.7,-7.4,-3.0,5.9,5.1
CCN1/C(=C/c2ccc3ccccc3[n+]2CC)C=Cc2ccccc21,-86.6,86.6*,-206.6,7.7,6.8,·
COc1ccc(Nc2nc(-c3cccs3)cs2)c(OC)c1,-53.9,53.9,-3.8,0.0,-12.1,0.5
CCCc1cc(C(=O)OC)c2ccccc2n1,76.7*,-76.8,4.1,0.0,-2.8,0.0
Cc1ccc(C(=O)Nc2ccc(C(=O)N/N=C/c3ccc(C)o3)cc2)cc1,-79.7,79.7*,4.7,-0.4,-5.0,0.2
CCOC(=O)N1CCC(NC(=S)Nc2ccc3nc(N4CCN(CC)CC4)cc(C)c3c2)CC1,·,·,-4.1,1.2,-4.4,15.6
CC(Oc1ccc(Br)cc1)C(=O)N(Cc1ccccc1)c1c(N)n(Cc2ccccc2)c(=O)[nH]c1=O (centres undefined),·,·,·,·,·,1.6
CCNC(=O)CON=C1c2ccccc2-c2ccccc21,-47.6,47.6,-13.8,-5.2,8.0,-1.5
Cc1nc(NC(=O)c2cccc(-c3cc4ccccc4oc3=O)c2)ccc1Br,-20.8,20.8,168.1*,-0.6,-2.8,4.4
COc1ccccc1Nc1nc(-c2sc(NC(=O)c3ccco3)nc2C)cs1,-85.1,85.1*,-3.0,-3.1,-2.7,·
COc1ccc(/C=C/c2c(-c3ccc(OC)cc3)oc3ccccc23)cc1,-78.1,78.1*,-8.3,-10.4,-0.3,·
COc1ccc(NC(=O)c2cccc(S(=O)(=O)N3CCCC3)c2)cc1OC,-68.9,68.9,-1.4,-0.3,·,-0.4
CC(C)Cn1c(=O)c(C(=O)Nc2ccccc2S(N)(=O)=O)c(O)c2ccccc21,6.2,-6.2,0.8,-1.2,5.2,-0.8
COc1ccc(S(=O)(=O)N2CCCCCC2)cc1NC(=O)CN(C)Cc1ccc2c(c1)OCO2,-45.5,45.5,-7.4,0.9,·,8.0
Cc1ccc(S(=O)(=O)N(C(=O)c2ccncc2)c2ccc(OC(=O)c3ccncc3)c3ccccc23)cc1,429.6*,-429.6,2.6,1.1,1.8,-3.5
CN(CCNC(=O)c1c[nH]c2c1ccc1ccccc12)CCNC(=O)c1c[nH]c2c1ccc1ccccc12,-14.8,14.8,43.6*,-1.3,·,1.8
Cc1ccc(-c2nnc(Oc3ccc(NC(=O)c4ccccc4)cc3)c3ccccc23)cc1,168.7*,-168.7,4.3,-6.2,·,-1.9
CCN(CC)CCNC(=O)c1cc2c(-c3ccc(Cl)cc3)nn(C)c2s1,-68.9,68.9,-66.5,5.8,11.3,·
CCOc1ccccc1NC(=O)c1sc2ncn(CC(=O)N3CCOCC3)c(=O)c2c1C,-71.2,71.2*,-12.4,0.3,7.8,-6.1
Cc1cc2cc(C)c(NCCNC(=O)c3ccccc3)nc2cc1C,-13.6,13.6,-17.5,0.4,-7.5,-1.8
O=C(c1ccc2n[nH]nc2c1)N1CCN(c2ccc(C(F)(F)F)cn2)CC1,-8.8,8.8,-3.9,-6.5,3.8,0.5
Nc1cccc(-c2c[nH]c3ncc(-c4cccnc4)cc23)c1,3.2,-3.2,-4.9,10.3,77.4*,·
COc1ccc(-c2nc3ccc(C(=O)NCC(OC)OC)cc3nc2-c2ccc(OC)c(OC)c2)cc1OC,-75.5,75.5*,-12.4,-0.1,-4.8,-4.4
Cc1ccnc(NC(=S)NC(=O)c2ccco2)c1,63.7*,-63.7,-1.5,2.4,-0.1,1.5
SMILES,SR-BI uptake up,SR-BI DiI inh,dFosB activator,CDK5 inh,Dyrk1A ADPGlo,NSD2 HMT inh
O=C(Nc1ccc(-c2ccccc2)cc1)c1ccc2c(c1)S(=O)(=O)c1ccccc1C2=O,-84.3,84.3*,-7.3,1.7,-4.2,·
CCCN1CCN(CCCNC(=O)c2cc3c(=O)n(C)c4ccccc4c3n2C)CC1,-17.5,17.5,-29.0,0.2,22.0,·
CSc1cccc(NC(=O)CC2Oc3ccccc3NC2=O)c1 (centres undefined),-19.8,19.8,36.8*,0.5,-3.5,0.6
O=C(Nc1ccc(N2CCCC2)cc1)c1cccc(-c2cc3ccccc3oc2=O)c1,-90.0,90.0*,17.5*,-0.5,-6.7,-1.0
COc1cc(OC)c(NC(=O)CCCNC(=O)Cn2cnc3sc(C)c(C)c3c2=O)cc1Cl,-81.4,81.4*,3.7,-0.2,-7.3,-2.2
Cc1ccc(NC(=O)c2cc3cccc([N+](=O)[O-])c3[nH]2)cc1,-78.9,78.9*,11.4,1.1,1.6,1.7
NC(=O)C1CCCN(C(=O)c2ccc(Cl)c(S(=O)(=O)N3CCc4ccccc43)c2)C1 (centres undefined),-22.1,22.1,-0.1,0.2,·,5.6
O=C(COC(=O)C1CC2C=CC1C2)NCCc1ccccc1 (centres undefined),240.1*,-240.1,-0.9,-1.4,-6.8,-1.1
CCCN(CC1CC1)C(=O)c1oc(=O)c2ccccc2c1-c1ccc(C)cc1,·,·,·,·,·,13.5
O=C(NNC1=C(C(=O)C(F)(F)F)CCC1)c1cccc(Cl)c1,-80.2,80.2*,-0.5,-0.7,3.5,10.3
CCOC(=O)c1cc2c(ccn2-c2ccc(F)cc2)n1CC(=O)N(CC)CC,-32.7,32.7,-22.2,0.3,-3.7,4.0
Cc1cc(Br)c(OCc2ccc(C(=O)N/N=C/c3ccc[nH]3)cc2)c(Br)c1,-91.4,91.4*,-3.4,0.1,-4.9,-2.6
Nc1ccc2nc(-c3cccnc3)[nH]c2c1,1.7,-1.7,-2.1,-2.1,-4.1,3.9
COc1cc2ccccc2cc1C(=O)Nc1ccccc1N1CCN(S(C)(=O)=O)CC1,-88.5,88.5*,10.4,-0.5,5.6,-0.3
COc1ccc(NS(=O)(=O)c2ccc(N3CCOCC3)c(NC(=O)c3ccc(F)cc3)c2)cc1,-24.6,24.6,-16.3,0.4,-10.8,-2.9
CCCN=C(C)C1=C(O)c2ccccc2C1=O,-13.5,13.4,-11.9,-0.2,-18.8,14.7
COc1cc(OC)cc(-c2c(-c3ccc(F)cc3)c3cc(-c4ccc(OC)nc4)ccc3n2C)c1,-28.5,28.5,-3.1,-1.5,-3.4,·
Cc1c(F)cccc1NS(=O)(=O)c1ccc2c(c1)c(C)cc(=O)n2C,-19.9,19.9,-12.5,-0.2,0.3,-0.6
Cc1ccccc1CC(=O)N1CCN(C(=O)c2ccco2)CC1,-1.8,1.8,4.6,1.0,1.3,32.3
COc1ccccc1N(CC(=O)NCC1CCCO1)C(=O)CNS(=O)(=O)c1ccc(Cl)cc1 (centres undefined),-7.6,7.6,-8.0,2.4,-0.6,·
COC(=O)C1=C(N)OC2=C(C(=O)CC(C)(C)C2)C1c1cccs1 (centres undefined),821.5*,i,-3.3,-3.0,0.3,6.0
COc1ccc(C(=O)Nc2cccc(/C(C)=N\NC(=O)c3ccoc3C)c2)cc1OC,-73.6,?,-7.8,-0.1,9.2,2.0
